29 compounds from ChEMBL document CHEMBL3877322, “Design, synthesis, molecular modeling and anti-hyperglycemic evaluation of novel quinoxaline derivatives as potential PPARγ and SUR agonists” (Bioorg Med Chem, 2017) can be followed below.

The subject of experiment [1] is Rattus norvegicus. Description: Antihyperglycemic activity in Swiss albino rat model of streptozotocin-induced hyperglycemia assessed as reduction in blood glucose level at 20 mg/kg, po measured after 3 hrs by glucometer relative to control. Further details: scale not given: the % may be the effect or the level left. The format is functional. An outline of the steps:
(§1)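 Adult male Swiss albino rats (200-300 g) acclimatized 24 h, then given streptozotocin 60.00 mg/kg i.p. in 0.90% sodium citrate buffer pH 4.50. Those with glucose >250.00 mg/dl at 72 h were used, six per group. Single oral dose; diabetic controls received 1% gum acacia vehicle. Tail blood glucose read by glucometer at 0 and 3 h; % reduction calculated.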

Experiment [2] is described as follows: Agonist activity at SUR in Wistar rat islets of pancreas assessed as induction of glucose-stimulated insulin secretion preincubated for 1 hr followed by glucose addition measured after 30 mins by sandwich ELISA. In short, it runs like this: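 Islets from fed male-unspecified Wistar rats (200-250 g), pilocarpine-pretreated i.p., isolated by collagenase, then cultured overnight at 16 mmol/l glucose in CMRL-1066 with L-glutamine, gentamycin and 10% FCS at 37°C. Exposed 1 h to compound in DMSO (5, 10, 15, 20 uM), washed in Ringer HEPES, then 30 min at 37°C with 16.7 mmol/l glucose. Insulin measured by rat insulin sandwich ELISA (A450); EC50 reported.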
On the technique in general: In an ELISA, binding on a coated surface is turned into a signal by an enzyme label.

Experiment [3] concerns the target T1, Peroxisome proliferator-activated receptor gamma (Homo sapiens, UniProt P37231).
T1 sequence (P37231 whole entry): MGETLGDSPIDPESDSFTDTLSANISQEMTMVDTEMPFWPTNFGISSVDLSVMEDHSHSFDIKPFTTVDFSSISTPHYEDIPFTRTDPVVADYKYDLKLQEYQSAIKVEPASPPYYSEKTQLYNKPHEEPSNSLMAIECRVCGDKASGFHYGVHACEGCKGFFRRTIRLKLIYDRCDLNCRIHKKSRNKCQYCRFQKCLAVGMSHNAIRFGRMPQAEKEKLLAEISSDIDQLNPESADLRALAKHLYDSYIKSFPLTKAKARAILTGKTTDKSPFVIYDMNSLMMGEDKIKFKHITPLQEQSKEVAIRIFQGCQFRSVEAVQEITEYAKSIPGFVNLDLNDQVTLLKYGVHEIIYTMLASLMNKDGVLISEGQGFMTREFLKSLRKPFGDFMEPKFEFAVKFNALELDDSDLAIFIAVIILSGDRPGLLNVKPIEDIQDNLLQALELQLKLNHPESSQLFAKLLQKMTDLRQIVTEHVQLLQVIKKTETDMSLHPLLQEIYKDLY
Description: Displacement of fluormone-PPARgamma Green from recombinant human N-terminal GST-tagged PPARgamma-LBD by fluorescence polarization assay. In general terms: Fluorescence polarisation rises when a labelled molecule tumbles more slowly, as on binding a larger partner.

In experiment [4] the test system is Rattus norvegicus. Description: Antihyperglycemic activity in Swiss albino rat model of streptozotocin-induced hyperglycemia assessed as reduction in blood glucose level at 0.36 mg/kg, po measured after 3 hrs by glucometer relative to control. Type of experiment: functional. Also noted: scale not given: the % may be the effect or the level left. In short, it runs like this: as §1

In the case of `CCCCNC(=S)NS(=O)(=O)c1ccc(NC(=O)CN2CC(=O)Nc3ccccc32)cc1`, the Activity with Rattus norvegicus [1] amounted to 30.75%.
As a reminder, the EC50 is the concentration that produces a half-maximal response. Take `Cc1ccc(NC(=S)NS(=O)(=O)c2ccc(CCNS(=O)(=O)c3ccccc3)cc2)cc1`: the EC50 in experiment [2] is 100 µM.
Still for that read-out and setting: under `O=C(NC1CCCCC1)NS(=O)(=O)c1ccc(CCNS(=O)(=O)c2ccc(Cl)cc2)cc1` stands 3.1 µM.
On to `O=C(CN1CC(=O)Nc2ccccc21)Nc1ccc(S(=O)(=O)NC(=O)Nc2ccccc2)cc1`, for which the Activity with Rattus norvegicus [1] is 21.89%.
For `O=C(NC1CCCCC1)NS(=O)(=O)c1ccc(CCNS(=O)(=O)c2ccccc2)cc1`, the EC50 in experiment [2] turned out to be 12.5 µM.
The same measure, in the same setting: under `O=S(=O)(NCCc1ccc(S(=O)(=O)NC(=S)Nc2ccc(Cl)cc2)cc1)c1ccccc1` stands 33.3 µM.
What is called IC50 is the concentration at which inhibition is half-maximal. For `CCCCNC(=O)NS(=O)(=O)c1ccc(NC(=O)CN2CC(=O)Nc3ccccc32)cc1`, the Activity with Rattus norvegicus [1] was found to be 45.1%. For the same compound, the IC50 in experiment [3] worked out at 1.29 µM. Also, the EC50 in experiment [2] was 1.69 µM.
Taken in the same sequence, the figures for `O=C1CN(C(=O)CNc2ccc(S(=O)(=O)NC(=O)NC3CCCCC3)cc2)c2ccccc2N1` were 49.62%, 1.14 µM and 1.89 µM.
Taken in the same sequence, the figures for `Cc1nc2ccccc2n(CC(=O)Nc2ccc(S(=O)(=O)NC(=O)NC3CCCCC3)cc2)c1=O` were 50.58%, 0.482 µM and 0.92 µM.
With `CC(=O)Nc1ccc(S(=O)(=O)NCCc2ccc(S(=O)(=O)NC(=O)NC3CCC(C)CC3)cc2)cc1C` (stereo unspecified), in experiment [2], the EC50 turned out to be 7.14 µM.
The same measure, in the same setting: under `O=C(NC1CCCCC1)NS(=O)(=O)c1ccc(CCNS(=O)(=O)c2ccc(Br)cc2)cc1` stands 2.4 µM.
Turning to `CCCCNC(=O)NS(=O)(=O)c1ccc(NCC(=O)N2CC(=O)Nc3ccccc32)cc1`, in the experiment with Rattus norvegicus [1], the Activity came out at 40.55%. The IC50 in experiment [3] stood at 1.32 µM. Also, the EC50 in experiment [2] worked out at 1.95 µM.
Consider `CCC1=C(C)CN(C(=O)NCCc2ccc(S(=O)(=O)NC(=O)NC3CCC(C)CC3)cc2)C1=O` (stereo unspecified), for which the Activity in the experiment with Rattus norvegicus [4] stood at 26.53%. Also, the EC50 in experiment [2] was in the range of 0.73 to 4 µM.
As to `O=C(CN1CC(=O)Nc2ccccc21)Nc1ccc(S(=O)(=O)NC(=S)Nc2ccccc2)cc1`, the Activity in the experiment on Rattus norvegicus [1] is given as 2.88%.
In the case of `CC1CCC(NC(=O)NS(=O)(=O)c2ccc(CCNS(=O)(=O)c3ccc(Cl)cc3)cc2)CC1` (stereo unspecified), the EC50 in experiment [2] worked out at 2.04 µM.
On to `CC1CCC(NC(=O)NS(=O)(=O)c2ccc(CCNS(=O)(=O)c3ccc(Br)cc3)cc2)CC1` (stereo unspecified), for which, in experiment [2], the EC50 is 1.6 µM.
Regarding `O=C1CN(C(=O)CNc2ccc(S(=O)(=O)NC(=O)Nc3ccccc3)cc2)c2ccccc2N1`, the Activity in the experiment with Rattus norvegicus [1] was 22.01%.
Turning to `COc1ccc(NC(=S)NS(=O)(=O)c2ccc(CCNS(=O)(=O)c3ccc(Cl)cc3)cc2)cc1`, in experiment [2], the EC50 turned out to be 33.3 µM.
On the same count and under the same terms, under `CC1CCC(NC(=O)NS(=O)(=O)c2ccc(CCNS(=O)(=O)c3ccccc3)cc2)CC1` (stereo unspecified) stands 3.4 µM.
For the compound `O=C(CN1CC(=O)Nc2ccccc21)Nc1ccc(S(=O)(=O)NC(=O)NC2CCCCC2)cc1`, in the experiment with Rattus norvegicus [1], the Activity is recorded as 39.81%. Moreover, in experiment [3], the IC50 was 1.15 µM. For the same compound, the EC50 in experiment [2] was found to be 1.54 µM.
Regarding `CC(=O)Nc1ccc(S(=O)(=O)NCCc2ccc(S(=O)(=O)NC(=O)NC3CCC(C)CC3)cc2)cc1` (stereo unspecified), the EC50 in experiment [2] was determined as 20 µM.
In the case of `Cc1nc2ccccc2n(CC(=O)Nc2ccc(S(=O)(=O)NC(=S)Nc3ccccc3)cc2)c1=O`, the Activity with Rattus norvegicus [1] came out at 20.54%.
On to `COc1ccc(NC(=S)NS(=O)(=O)c2ccc(CCNS(=O)(=O)c3ccccc3)cc2)cc1`, for which the EC50 in experiment [2] is 1000 µM.
`CCCCNC(=S)NS(=O)(=O)c1ccc(NC(=O)Cn2c(=O)c(C)nc3ccccc32)cc1`: the Activity in the experiment with Rattus norvegicus [1] was determined as 43.84%. For the same compound, in experiment [3], the IC50 worked out at 0.369 µM. Further, the EC50 in experiment [2] amounted to 2.82 µM.
In the case of `Cc1nc2ccccc2n(CC(=O)Nc2ccc(S(=O)(=O)NC(=O)Nc3ccccc3)cc2)c1=O`, the Activity with Rattus norvegicus [1] is reported as 25.15%.
On to `CCCCNC(=O)NS(=O)(=O)c1ccc(NC(=O)Cn2c(=O)c(C)nc3ccccc32)cc1`, for which the Activity with Rattus norvegicus [1] stood at 40.55%. Besides, the IC50 in experiment [3] is 0.491 µM. For the same compound, the concentration giving a half-maximal response (EC50) in experiment [2] was found to be 0.98 µM.
Taken in the same sequence, the figures for `Cc1nc2ccccc2n(CC(=O)Nc2ccc(S(=O)(=O)NC(=S)NC3CCCCC3)cc2)c1=O` were 33.23%, 0.35 µM and 2.69 µM.
As to `O=S(=O)(NCCc1ccc(S(=O)(=O)NC(=S)Nc2ccc(Cl)cc2)cc1)c1ccc(Cl)cc1`, in experiment [2], the half-maximal effective concentration (EC50) stood at 33.3 µM.
For the compound `O=C(CN1CC(=O)Nc2ccccc21)Nc1ccc(S(=O)(=O)NC(=S)NC2CCCCC2)cc1`, the Activity with Rattus norvegicus [1] is recorded as 13.08%.
